Assay results from ChEMBL document CHEMBL1149773, “Synthesis, determination of the lipophilicity, anticancer and antimicrobial properties of some fused 1,2,4-triazole derivatives” (Eur J Med Chem, 2008).
Values after ≈ are worked out from the molar mass of the structure shown.

Assays:
Pseudomonas aeruginosa = experiment: Antimicrobial activity against Pseudomonas aeruginosa ATCC 27853 at 480.6 uM by disc-diffusion method; type: functional; settings: read-out: IZ
In short: (§1)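 Kirby–Bauer disc diffusion: 5 mm paper discs soaked in compound solution in DMSO (100 or 200 µg/mL; reference drugs 200 µg/mL) and laid on inoculated Mueller-Hinton agar (bacteria) or Sabouraud agar (C. albicans, Aspergillus). DMSO discs were the control. Plates ran 24 h at 35 °C. Inhibition zone diameter was scored 0–10 mm R, 11–16 mm I, 17–25 mm S; triplicate.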

Proteus vulgaris = experiment: Antimicrobial activity against Proteus vulgaris at 480.6 uM by disc-diffusion method; type: functional; settings: read-out: IZ; in short: as §1
Klebsiella pneumoniae = experiment: Antimicrobial activity against Klebsiella pneumoniae at 480.6 uM by disc-diffusion method; type: functional; settings: read-out: IZ; in short: as §1
Klebsiella aerogenes = experiment: Antimicrobial activity against Enterobacter aerogenes at 480.6 uM by disc-diffusion method; type: functional; settings: read-out: IZ; in short: as §1
Staphylococcus aureus = experiment: Antimicrobial activity against Staphylococcus aureus ATCC 25923 at 480.6 uM by disc-diffusion method; type: functional; settings: read-out: IZ; in short: as §1
[1] = test system: Staphylococcus epidermidis; experiment: Antimicrobial activity against Staphylococcus epidermidis at 480.6 uM by disc-diffusion method; type: functional; settings: read-out: IZ; in short: as §1
Streptococcus pyogenes = experiment: Antimicrobial activity against Streptococcus pyogenes at 480.6 uM by disc-diffusion method; type: functional; settings: read-out: IZ; in short: as §1
Streptococcus agalactiae = experiment: Antimicrobial activity against Streptococcus agalactiae at 480.6 uM by disc-diffusion method; type: functional; settings: read-out: IZ; in short: as §1
Aspergillus sp. = experiment: Antimicrobial activity against Aspergillus sp. at 480.6 uM by disc-diffusion method; type: functional; settings: read-out: IZ; in short: as §1
Candida albicans [2] = experiment: Antimicrobial activity against Candida albicans ATCC 10231 after 24 hrs by microdilution assay; type: functional; settings: ATCC 10231, 24 h
Escherichia coli = experiment: Antimicrobial activity against Escherichia coli ATCC 25922 at 480.6 uM by disc-diffusion method; type: functional; settings: read-out: IZ; in short: as §1
Candida albicans [3] = experiment: microbe, parasite or virus in culture; settings: ATCC 10231, read-out: IZ
[4] = Lipophilicity, log kw in dioxane aqueous system at pH 3.5; type: physicochemical; settings: buffer
In short: (§2)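 RP-HPLC on an octadecyl silica column (150 × 4.6 mm, 5 µm) at 22 ± 1 °C, flow 1.0 mL min⁻¹, UV detection at 254 nm. Mobile phase was methanol, acetonitrile or dioxane with water and 0.01 M phosphate buffer pH 3.5 containing 0.05 M DEA. log k_W was extrapolated to pure water by regression.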

[5] = Lipophilicity, log kw in acetonitrile aqueous system at pH 3.5; type: physicochemical; in short: as §2
[6] = Lipophilicity, log kw in methanol aqueous system at pH 3.5; type: physicochemical; in short: as §2
[7] = Growth inhibition of human skin fibroblast at 126.7 uM; type: cell-based; settings: human skin fibroblasts, read-out: GI
In short: (§3)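 Vero, LS180, SiHa, T47D or primary HSF cells were seeded at 10^4 cells per mL and preincubated in microtiter plates. Compounds were added at 10 or 50 µg mL⁻¹ (printed µM equivalents depend on the compound) and incubated 72 h. End-point was BrdU labelling read spectrophotometrically on an ELISA reader. Growth inhibition is % versus untreated controls; triplicates.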

[8] = Growth inhibition of african green monkey Vero cells at 25.3 uM; type: cell-based; settings: chlorocebus sabaeus, read-out: GI; in short: as §3
[9] = Growth inhibition of african green monkey Vero cells at 126.7 uM; type: cell-based; settings: chlorocebus sabaeus, read-out: GI; in short: as §3
[10] = Growth inhibition of human LS180 cells at 25.3 uM; type: functional; settings: read-out: GI; in short: as §3
[11] = Growth inhibition of human LS180 cells at 126.7 uM; type: functional; settings: read-out: GI; in short: as §3
SiHa [12] = experiment: Growth inhibition of human SiHa cells at 25.3 uM; type: functional; settings: read-out: GI; in short: as §3
SiHa [13] = experiment: Growth inhibition of human SiHa cells at 126.7 uM; type: functional; settings: read-out: GI; in short: as §3
T47D [14] = experiment: Growth inhibition of human T47D cells at 25.3 uM; type: functional; settings: read-out: GI; in short: as §3
T47D [15] = experiment: Growth inhibition of human T47D cells at 126.7 uM; type: functional; settings: read-out: GI; in short: as §3
[16] = Antiproliferative activity against human skin fibroblast assessed as cell viability at 1 uM by MTT assay; type: cell-based; settings: human skin fibroblasts, read-out: Activity
In short: (§4)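 Log-phase cells, kept in supplemented RPMI 1640 (HSF in DMEM/10% FBS) at 37 °C, 5% CO2, were exposed 24 h to 1, 50 or 100 µM compound from DMSO. They were washed, given 0.5 mg/mL MTT in HEPES buffer pH 7.4 for 45 min at 37 °C, and formazan was dissolved in DMSO and read at 570 nm. Values are % viability versus control from three independent measurements.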

[17] = Antiproliferative activity against human skin fibroblast assessed as cell viability at 50 uM by MTT assay; type: cell-based; settings: human skin fibroblasts, read-out: Activity
In short: (§5)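 MTT viability assay on primary human skin fibroblasts grown in DMEM with 10% FBS and penicillin/streptomycin. Compounds were dissolved in DMSO and given at 1, 50 or 100 µM for 24 h. Cells were washed in HEPES-buffered medium (pH 7.4) and then given MTT 0.5 mg mL⁻¹ for 45 min at 37 °C. Formazan was dissolved in DMSO and read at 570 nm. Viability is % of control; three independent measurements.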

[18] = Antiproliferative activity against human skin fibroblast assessed as cell viability at 100 uM by MTT assay; type: cell-based; settings: human skin fibroblasts, read-out: Activity; in short: as §5
[19] = Antiproliferative activity against human RPMI cells assessed as cell viability at 1 uM by MTT assay; type: functional; settings: read-out: Activity; in short: as §4
[20] = Antiproliferative activity against human RPMI cells assessed as cell viability at 50 uM by MTT assay; type: functional; settings: read-out: Activity; in short: as §4
[21] = Antiproliferative activity against human RPMI cells assessed as cell viability at 100 uM by MTT assay; type: functional; settings: read-out: Activity; in short: as §4
HeLa [22] = experiment: Antiproliferative activity against human HeLa cells assessed as cell viability at 1 uM by MTT assay; type: functional; settings: read-out: Activity; in short: as §4
HeLa [23] = experiment: Antiproliferative activity against human HeLa cells assessed as cell viability at 50 uM by MTT assay; type: functional; settings: read-out: Activity; in short: as §4
HeLa [24] = experiment: Antiproliferative activity against human HeLa cells assessed as cell viability at 100 uM by MTT assay; type: functional; settings: read-out: Activity; in short: as §4
[25] = Growth inhibition of human skin fibroblast at 25.3 uM; type: cell-based; settings: human skin fibroblasts, read-out: GI; in short: as §3

`Clc1ccc(COC(Cn2ccnc2)c2ccc(Cl)cc2Cl)c(Cl)c1` (centres undefined) [MICONAZOLE] gave a zone of inhibition at 480.6 µM (Pseudomonas aeruginosa) of 0 mm, a zone of inhibition at 480.6 µM (Proteus vulgaris) of 0 mm and a zone of inhibition at 480.6 µM (Klebsiella pneumoniae) of 0 mm. The zone of inhibition at 480.6 µM (Klebsiella aerogenes) was 0 mm, the zone of inhibition at 480.6 µM (Staphylococcus aureus) was 0 mm and the zone of inhibition at 480.6 µM [1] was 0 mm. It also gave a zone of inhibition at 480.6 µM (Streptococcus pyogenes) of 0 mm, a zone of inhibition at 480.6 µM (Streptococcus agalactiae) of 0 mm and a zone of inhibition at 480.6 µM (Aspergillus sp.) of 0 mm. For the same compound, the MIC (Candida albicans [2]) was 37.5 µM (≈ 15.6 µg/mL), the zone of inhibition at 480.6 µM (Escherichia coli) was 0 mm and the zone of inhibition at 480.6 µM (Candida albicans [3]) was 17 mm.
`Clc1ccc(N2CCn3c(COc4ccc(Cl)cc4Cl)nnc32)cc1` gave a logKw [4] of 4.15, a logKw [5] of 3.75 and a logKw [6] of 4.85. For the same compound, the inhibition at 126.7 µM [7] was 10%, the inhibition at 25.3 µM [8] was 20% and the inhibition at 126.7 µM [9] was 28%. The inhibition of growth at 25.3 µM [10] was 48%, the inhibition of growth at 126.7 µM [11] was 54% and the inhibition of growth at 25.3 µM (SiHa [12]) was 35%. For the same compound, the inhibition of growth at 126.7 µM (SiHa [13]) was 41%, the inhibition of growth at 25.3 µM (T47D [14]) was 28% and the inhibition of growth at 126.7 µM (T47D [15]) was 48%. For the same compound, the viability at 1 µM [16] was 83%, the viability at 50 µM [17] was 83.9% and the viability at 100 µM [18] was 86.8%. For the same compound, the viability at 1 µM [19] was 98.4%, the viability at 50 µM [20] was 24.4% and the viability at 100 µM [21] was 24.5%. For the same compound, the viability at 1 µM (HeLa [22]) was 68.4%, the viability at 50 µM (HeLa [23]) was 59.9% and the viability at 100 µM (HeLa [24]) was 56.3%. For the same compound, the inhibition at 25.3 µM [25] was 7%.
